Measurements taken from ChEMBL document CHEMBL3525957, “Stereospecific metabolism of itraconazole by CYP3A4: dioxolane ring scission of azole antifungals” (Drug Metab Dispos, 2012).

Assays:
Cytochrome P450 3A4 [1] = molecular target: T1, Cytochrome P450 3A4 (Homo sapiens, UniProt P08684); assay: Drug metabolism of the compound assessed as CYP3A4 (unknown origin)-mediated 1-(2,4-dichlorophenyl)-2-(1H-1,2,4-triazol-1-yl)ethanone formation by LC/MS/MS analysis; assay type: ADME
In short: (§1)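 kcat for M2 formation: trans isomers at 500 nM with CYP3A4 Supersomes (1 pmol) in KPi buffer. 5-min preincubation at 37°C, then NADPH (1 mM final) and 1-min reaction. M2 by LC-MS/MS, m/z 256.0>158.8, ITZ-d5 internal standard, standard curve 0.039–30 nM. kcat = product/time/pmol CYP3A4.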

Cytochrome P450 3A4 [2] = molecular target: T1, Cytochrome P450 3A4; assay: Drug metabolism of the compound assessed as CYP3A4 (unknown origin)-mediated 1-sec-butyl-4-(4-(4-(4-(3-hydroxy-2-oxopropoxy)phenyl)piperazin-1-yl)phenyl)-1H-1,2,4-triazol-5(4H)-one by LC/MS/MS analysis; assay type: ADME
Cytochrome P450 3A4 [3] = molecular target: T1, Cytochrome P450 3A4; assay: Drug metabolism of the compound assessed as CYP3A4 (unknown origin)-mediated 3-(4-(4-(4-(1-sec-butyl-5-oxo-1H-1,2,4-triazol-4(5H)-yl)phenyl)piperazin-1-yl)phenoxy)-2-hydroxypropanal by LC/MS/MS analysis; assay type: ADME
Cytochrome P450 3A4 [4] = molecular target: T1, Cytochrome P450 3A4; assay: Drug metabolism of the compound assessed as reconstituted CYP3A4 (unknown origin)-mediated 1-(2,4-dichlorophenyl)-2-(1H-1,2,4-triazol-1-yl)ethanone formation at 500 nM after 5 mins by LC/MS analysis in presence of NADPH; assay type: ADME; details: 0.5 µM
Cytochrome P450 3A4 [5] = molecular target: T1, Cytochrome P450 3A4; assay: Drug metabolism of the compound assessed as CYP3A4 (unknown origin) coexpressing P450 reductase and cytochrome-b5-mediated 1-(2,4-dichlorophenyl)-2-(1H-1,2,4-triazol-1-yl)ethanone formation at 500 nM after 5 mins by LC/MS analysis in presence of NADPH; assay type: ADME; details: 0.5 µM
Cytochrome P450 3A4 [6] = molecular target: T1, Cytochrome P450 3A4; assay: Drug level of the compound assessed as CYP3A4 (unknown origin) coexpressing P450 reductase and cytochrome-b5-mediated metabolite formation treated with trans-(2S,4S,2'S)-ITZ by LC/MS/MS analysis; assay type: ADME
Cytochrome P450 3A4 [7] = molecular target: T1, Cytochrome P450 3A4; assay: Drug level of the compound assessed as purified CYP3A4 (unknown origin)-mediated metabolite formation treated with trans-(2S,4S,2'S)-ITZ by LC/MS/MS analysis; assay type: ADME
Cytochrome P450 3A4 [8] = molecular target: T1, Cytochrome P450 3A4; assay: Drug level of the compound assessed as CYP3A4 (unknown origin)-mediated metabolite formation treated with cis-ITZ by LC/MS/MS analysis; assay type: ADME
In short: (§2)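 Substrate incubated with CYP3A4 Supersomes (100 pmol) in KPi buffer at 37°C for 1 h, with and without NADPH, plus a no-enzyme control. Products by LC/Q-TOF MS, positive ESI, m/z 100–1500, cone 35 V, low-energy (6 eV) and ramped high-energy modes.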

Cytochrome P450 3A4 [9] = molecular target: T1, Cytochrome P450 3A4; assay: Drug metabolism of the compound assessed as CYP3A4 (unknown origin) coexpressing P450 reductase and cytochrome-b5-mediated 1-(2,4-dichlorophenyl)-2-(1H-1,2,4-triazol-1-yl)ethanone formation by LC/MS/MS analysis; assay type: ADME; in short: as §1
Cytochrome P450 3A4 [10] = molecular target: T1, Cytochrome P450 3A4; assay: Drug level of the compound assessed as CYP3A4 (unknown origin) coexpressing P450 reductase and cytochrome-b5-mediated metabolite formation treated with trans-ITZ by LC/MS/MS analysis; assay type: ADME
Cytochrome P450 3A4 [11] = molecular target: T1, Cytochrome P450 3A4; assay: Drug level of the compound assessed as CYP3A4 (unknown origin)-mediated metabolite formation treated with 3'-OH-ITZ by LC/MS/MS analysis; assay type: ADME; in short: as §2
Cytochrome P450 3A4 [12] = molecular target: T1, Cytochrome P450 3A4; assay: Drug level of the compound assessed as CYP3A4 (unknown origin)-mediated metabolite formation treated with keto-ITZ by LC/MS/MS analysis; assay type: ADME; in short: as §2
Cytochrome P450 3A4 [13] = molecular target: T1, Cytochrome P450 3A4; assay: Drug level of the compound assessed as CYP3A4 (unknown origin)-mediated metabolite formation treated with N-desalkyl-ITZ by LC/MS/MS analysis; assay type: ADME; in short: as §2
[14] = Drug metabolism in human assessed as 1-(2,4-dichlorophenyl)-2-(1H-1,2,4-triazol-1-yl)ethanone level in urine at 400 mg, po after 24 hrs by MS/MS analysis; assay type: ADME, organism-based; details: in vivo
In short: (§3)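 Six subjects (5 male, 1 female) received itraconazole 400 mg orally. Urine collected 24 h before dosing, 0–12 and 12–24 h after, then 24–48, 72–96 and 120–144 h, with volume recorded. 5 ml urine extracted with ethyl acetate. M2 measured by MS/MS at transition m/z 256>158.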

[15] = Drug metabolism in human assessed as 1-(2,4-dichlorophenyl)-2-(1H-1,2,4-triazol-1-yl)ethanone level in urine at 400 mg, po measured on day 2 by MS/MS analysis; assay type: ADME, organism-based; details: in vivo; in short: as §3
[16] = Drug metabolism in human assessed as 1-(2,4-dichlorophenyl)-2-(1H-1,2,4-triazol-1-yl)ethanone level in urine at 400 mg, po measured on day 4 by MS/MS analysis; assay type: ADME, organism-based; details: in vivo; in short: as §3
[17] = Drug metabolism in human assessed as 1-(2,4-dichlorophenyl)-2-(1H-1,2,4-triazol-1-yl)ethanone level in urine at 400 mg, po measured on day 7 by MS/MS analysis; assay type: ADME, organism-based; details: in vivo; in short: as §3
CYP3A4 = CYP3A4 (Homo sapiens, UniProt P08684); assay: Inhibition of CYP3A4 in human liver microsomes using midazolam as substrates at 15 uM after 5 mins by LC/MS analysis in presence of NADPH; assay type: ADME; details: probe midazolam
Cytochrome P450 3A4 [18] = molecular target: T1, Cytochrome P450 3A4; assay: Inhibition of CYP3A4 in human liver microsomes using midazolam as substrates after 5 mins by LC/MS analysis in presence of NADPH; assay type: ADME
In short: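 Pooled HLM (0.025 mg/ml, CYP3A5*3/*3) with midazolam 1 μM in KPi. Inhibitor range 5–1000 nM for trans isomers. 5-min preincubation at 37°C, then NADPH 1 mM final, run for 2 min. Stopped with ethyl acetate, d4-1'-OH-MDZ added as internal standard. IC50 from fit of remaining-activity equation.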

Cytochrome P450 3A4 [19] = molecular target: T1, Cytochrome P450 3A4; assay: Binding affinity to purified CYP3A4 (unknown origin) coexpressing P450 reductase and cytochrome-b5 by UV-Vis spectrophotometry; assay type: ADME; details: read-out: Ks
Cytochrome P450 3A4 [20] = molecular target: T1, Cytochrome P450 3A4; assay: Drug metabolism of the compound assessed as CYP3A4 (unknown origin) coexpressing P450 reductase and cytochrome-b5-mediated 1-sec-butyl-4-(4-(4-(4-(2,3-dihydroxypropoxy)phenyl)piperazin-1-yl)phenyl)-1H-1,2,4-triazol-5(4H)-one formation after 1 hr by LC/MS/MS analysis; assay type: ADME
Cytochrome P450 3A4 [21] = molecular target: T1, Cytochrome P450 3A4; assay: Drug metabolism of the compound assessed as CYP3A4 (unknown origin) coexpressing P450 reductase and cytochrome-b5-mediated 1-sec-butyl-4-(4-(4-(4-(3-hydroxy-2-oxopropoxy)phenyl)piperazin-1-yl)phenyl)-1H-1,2,4-triazol-5(4H)-one after 5 mins by LC/MS/MS analysis in presence of NADPH; assay type: ADME
Cytochrome P450 3A4 [22] = molecular target: T1, Cytochrome P450 3A4; assay: Drug metabolism of the compound assessed as CYP3A4 (unknown origin) coexpressing P450 reductase and cytochrome-b5-mediated 3-(4-(4-(4-(1-sec-butyl-5-oxo-1H-1,2,4-triazol-4(5H)-yl)phenyl)piperazin-1-yl)phenoxy)-2-hydroxypropanal after 5 mins by LC/MS/MS analysis in presence of NADPH; assay type: ADME
Cytochrome P450 3A4 [23] = molecular target: T1, Cytochrome P450 3A4; assay: Drug metabolism of the compound assessed as purified CYP3A4 (unknown origin)-mediated 1-sec-butyl-4-(4-(4-(4-(3-hydroxy-2-oxopropoxy)phenyl)piperazin-1-yl)phenyl)-1H-1,2,4-triazol-5(4H)-one by LC/MS/MS analysis in presence of NADPH; assay type: ADME
Cytochrome P450 3A4 [24] = molecular target: T1, Cytochrome P450 3A4; assay: Drug metabolism of the compound assessed as purified CYP3A4 (unknown origin)-mediated 3-(4-(4-(4-(1-sec-butyl-5-oxo-1H-1,2,4-triazol-4(5H)-yl)phenyl)piperazin-1-yl)phenoxy)-2-hydroxypropanal by LC/MS/MS analysis in presence of NADPH; assay type: ADME
Cytochrome P450 3A4 [25] = molecular target: T1, Cytochrome P450 3A4; assay: Drug metabolism of the compound assessed as CYP3A4 (unknown origin) coexpressing P450 reductase and cytochrome-b5-mediated 1-sec-butyl-4-(4-(4-(4-(2,3-dihydroxypropoxy)phenyl)piperazin-1-yl)phenyl)-1H-1,2,4-triazol-5(4H)-one formation after 3 mins by LC/MS/MS analysis; assay type: ADME; details: 0.05 h

T1 sequence (P08684 whole entry): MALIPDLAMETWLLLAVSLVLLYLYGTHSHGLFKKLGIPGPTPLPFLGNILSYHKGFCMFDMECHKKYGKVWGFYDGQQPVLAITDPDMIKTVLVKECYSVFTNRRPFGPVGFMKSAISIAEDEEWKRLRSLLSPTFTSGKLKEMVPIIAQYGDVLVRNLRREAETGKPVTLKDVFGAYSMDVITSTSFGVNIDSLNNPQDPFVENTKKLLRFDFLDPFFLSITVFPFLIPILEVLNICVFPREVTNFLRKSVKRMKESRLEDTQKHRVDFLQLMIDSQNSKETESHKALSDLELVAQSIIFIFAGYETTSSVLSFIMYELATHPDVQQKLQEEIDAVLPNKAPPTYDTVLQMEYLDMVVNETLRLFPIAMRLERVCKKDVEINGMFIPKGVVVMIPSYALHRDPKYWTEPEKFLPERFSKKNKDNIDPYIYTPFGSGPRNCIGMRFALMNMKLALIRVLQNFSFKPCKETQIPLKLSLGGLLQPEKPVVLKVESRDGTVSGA
CYP3A4, sequence (P08684 whole entry): as above

## CC[C@H](C)n1ncn(-c2ccc(N3CCN(c4ccc(OC[C@@H]5CO[C@@](Cn6cncn6)(c6ccc(Cl)cc6Cl)O5)cc4)CC3)cc2)c1=O
Cytochrome P450 3A4 [1]
  Drug metabolism: metabolite_detected
Cytochrome P450 3A4 [2]
  Drug metabolism: metabolite_detected
Cytochrome P450 3A4 [3]
  Drug metabolism: metabolite_detected

## CC[C@@H](C)n1ncn(-c2ccc(N3CCN(c4ccc(OC[C@@H]5CO[C@@](Cn6cncn6)(c6ccc(Cl)cc6Cl)O5)cc4)CC3)cc2)c1=O
Cytochrome P450 3A4 [1]
  Drug metabolism: metabolite_detected
Cytochrome P450 3A4 [2]
  Drug metabolism: metabolite_detected
Cytochrome P450 3A4 [3]
  Drug metabolism: metabolite_detected

## CC[C@@H](C)n1ncn(-c2ccc(N3CCN(c4ccc(OC[C@@H]5CO[C@](Cn6cncn6)(c6ccc(Cl)cc6Cl)O5)cc4)CC3)cc2)c1=O
Cytochrome P450 3A4 [4]
  Kcat: 0.0032 s⁻¹
Cytochrome P450 3A4 [5]
  Kcat: 0.0159 s⁻¹

## CC[C@H](C)n1ncn(-c2ccc(N3CCN(c4ccc(OC[C@H]5CO[C@](Cn6cncn6)(c6ccc(Cl)cc6Cl)O5)cc4)CC3)cc2)c1=O
Cytochrome P450 3A4 [1]
  Drug metabolism: metabolite_detected
Cytochrome P450 3A4 [2]
  Drug metabolism: metabolite_detected
Cytochrome P450 3A4 [3]
  Drug metabolism: metabolite_detected

## CCC(C)n1ncn(-c2ccc(N3CCN(c4ccc(OCC(=O)CO)cc4)CC3)cc2)c1=O (centres undefined)
Cytochrome P450 3A4 [6]
  Drug metabolism: metabolite_detected
Cytochrome P450 3A4 [7]
  Drug metabolism: metabolite_detected
Cytochrome P450 3A4 [8]
  Drug metabolism: metabolite_detected

## O=C(Cn1cncn1)c1ccc(Cl)cc1Cl
Cytochrome P450 3A4 [9]
  Drug metabolism: metabolite_detected
Cytochrome P450 3A4 [10]
  Drug metabolism: metabolite_detected
Cytochrome P450 3A4 [8]
  Drug metabolism: metabolite_detected
Cytochrome P450 3A4 [11]
  Drug metabolism: metabolite_detected
Cytochrome P450 3A4 [12]
  Drug metabolism: metabolite_detected
Cytochrome P450 3A4 [13]
  Drug metabolism: metabolite_detected
[14]
  Drug metabolism: 1114 ng
[15]
  Drug metabolism: 429 ng
[16]
  Drug metabolism: 319 ng
[17]
  Drug metabolism: 87 ng
CYP3A4
  inhibition at 5 min, 15 µM: < 50%
Cytochrome P450 3A4 [18]
  IC50: > 15 µM
Cytochrome P450 3A4 [19]
  Kd: 12.8 µM
Cytochrome P450 3A4 [20]
  Drug metabolism: metabolite_detected

## CCC(C)n1ncn(-c2ccc(N3CCN(c4ccc(OCC(O)CO)cc4)CC3)cc2)c1=O (centres undefined)
Cytochrome P450 3A4 [9]
  Drug metabolism: metabolite_detected
Cytochrome P450 3A4 [10]
  Drug metabolism: metabolite_detected
Cytochrome P450 3A4 [7]
  Drug metabolism: metabolite_not_detected
Cytochrome P450 3A4 [20]
  Drug metabolism: metabolite_detected

## CC[C@H](C)n1ncn(-c2ccc(N3CCN(c4ccc(OC[C@@H]5CO[C@](Cn6cncn6)(c6ccc(Cl)cc6Cl)O5)cc4)CC3)cc2)c1=O
Cytochrome P450 3A4 [4]
  Kcat: 0.0038 s⁻¹
Cytochrome P450 3A4 [5]
  Kcat: 0.0214 s⁻¹

## CC[C@@H](C)n1ncn(-c2ccc(N3CCN(c4ccc(OC[C@H]5CO[C@@](Cn6cncn6)(c6ccc(Cl)cc6Cl)O5)cc4)CC3)cc2)c1=O
Cytochrome P450 3A4 [4]
  Kcat: 0.0041 s⁻¹
Cytochrome P450 3A4 [5]
  Kcat: 0.0183 s⁻¹

## CC[C@H](C)n1ncn(-c2ccc(N3CCN(c4ccc(OC[C@H]5CO[C@@](Cn6cncn6)(c6ccc(Cl)cc6Cl)O5)cc4)CC3)cc2)c1=O
Cytochrome P450 3A4 [21]
  Drug metabolism: metabolite_detected
Cytochrome P450 3A4 [22]
  Drug metabolism: metabolite_detected
Cytochrome P450 3A4 [23]
  Drug metabolism: metabolite_detected
Cytochrome P450 3A4 [24]
  Drug metabolism: metabolite_detected
Cytochrome P450 3A4 [25]
  Drug metabolism: metabolite_detected
Cytochrome P450 3A4 [4]
  Kcat: 0.0042 s⁻¹
Cytochrome P450 3A4 [5]
  Kcat: 0.0198 s⁻¹

## CCC(C)n1ncn(-c2ccc(N3CCN(c4ccc(OCC(O)C=O)cc4)CC3)cc2)c1=O (centres undefined)
Cytochrome P450 3A4 [6]
  Drug metabolism: metabolite_detected
Cytochrome P450 3A4 [7]
  Drug metabolism: metabolite_detected
Cytochrome P450 3A4 [8]
  Drug metabolism: metabolite_detected

## CC[C@@H](C)n1ncn(-c2ccc(N3CCN(c4ccc(OC[C@H]5CO[C@](Cn6cncn6)(c6ccc(Cl)cc6Cl)O5)cc4)CC3)cc2)c1=O
Cytochrome P450 3A4 [1]
  Drug metabolism: metabolite_detected
Cytochrome P450 3A4 [2]
  Drug metabolism: metabolite_detected
Cytochrome P450 3A4 [3]
  Drug metabolism: metabolite_detected
